The values below come from ChEMBL document CHEMBL1129987, “Structure-based design of nonpeptidic HIV protease inhibitors: the sulfonamide-substituted cyclooctylpyramones” (J Med Chem, 1997).

A short description of series [1]: Total plasma clearance value was obtained after intravenous administration of 2.5 mg/kg of drug in male Dawley rats. The class given is ADME, organism-based. Conditions: Sprague-Dawley, rat. The arrangement: dose 2.5 mg/kg, route intravenous.
Series [2] is described as follows: Total plasma clearance value was obtained after intravenous administration of 4.9 mg/kg of drug in male Beagle dogs. The class given is ADME, organism-based, Canis lupus familiaris. The conditions noted are these: dog. The arrangement: dose 4.9 mg/kg, route intravenous.
Series [3] in a line: Maximum concentration was measured after peroral administration of 5.1 mg/kg of drug in male Dawley rats. The class given is ADME, organism-based. The arrangement: dose 5.1 mg/kg, route oral. Conditions: Sprague-Dawley, rat, in vivo, po.
The nature of series [4]: Maximum time taken by the drug to reach peak concentration after peroral administration of 10 mg/kg of drug male in male Beagle dogs. The class given is ADME, organism-based, Canis lupus familiaris. The arrangement: dose 10 mg/kg, route oral. Conditions: dog, in vivo, po. In a few lines: (§1)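 Male beagle dogs received a 10 mg/kg oral dose. tmax is reported as a range. Bioavailability was calculated as %F = (AUCpo/AUCiv) × (doseiv/dosepo) against a separate iv study. Values are mean ± SD, n = 3.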

Series [5] in a line: Maximum time taken by the drug to reach peak concentration after peroral administration of 5.1 mg/kg of drug male in Dawley rats. The class given is ADME, organism-based. The arrangement: dose 5.1 mg/kg, route oral. Conditions: Sprague-Dawley, rat, in vivo, po.
Series [6] is described as follows: Oral bioavailability in dog (Beagle) (male) (dose 10 mg/kg p.o.). The class given is ADME, organism-based, Canis lupus familiaris. The conditions noted are these: in vivo. The method, boiled down:
as §1

Series [7] can be described thus: Oral bioavailability in rat (Sprague-Dawley) (male) (dose 5.1 mg/kg p.o.). The class given is ADME, organism-based. Conditions: in vivo.
The nature of series [8]: Apparent volume of distribution was obtained after intravenous administration of 4.9 mg/kg of drug in male Beagle dogs. The arrangement: dose 4.9 mg/kg, route intravenous. The conditions noted are these: dog, in vivo, read-out: Vss. The class given is ADME, organism-based, Canis lupus familiaris.
Series [9] can be described thus: Half-life was measured after intravenous administration of 4.9 mg/kg of drug in male Beagle dogs. The class given is ADME, organism-based, Canis lupus familiaris. The arrangement: dose 4.9 mg/kg, route intravenous. Conditions: dog, in vivo.
The test system of series [10] is Human immunodeficiency virus 1. As to the kind of experiment: Antiviral activity in HIV-1 infected H9 cells. The class given is functional. Conditions: Human immunodeficiency virus 1, H9; read-out: ED50 (the source's name). In a few lines:
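H9 cells infected with HIV-1 IIIB at MOI about 0.005, spun down (200g, 10 min), resuspended at 8 × 10^5 cells/mL in RPMI Complete and mixed with compound; final DMSO 0.1%, triplicate per concentration. After 5 days at 37 °C in 5% CO2, supernatant p24 antigen was measured by ELISA. ED50 is the drug amount that reduces p24 by 50% versus DMSO drug-free controls.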

Series [11] is described as follows: Half-life was measured after intravenous administration of 2.5 mg/kg of drug in male Dawley rats. The class given is ADME, organism-based. The arrangement: dose 2.5 mg/kg, route intravenous. The conditions noted are these: Sprague-Dawley, rat, in vivo.
A short description of series [12]: Median cell culture toxic dose was evaluated against H9 cell line. The class given is ADME, cell-based. The conditions noted are these: human, H9 cells; read-out: CCTD50.
The nature of series [13]: Total plasma clearance value was obtained after intravenous administration of 1.8 mg/kg of drug in male Beagle dogs. The class given is ADME, organism-based, Canis lupus familiaris. The arrangement: dose 1.8 mg/kg, route intravenous. Conditions: dog.
Series [14] can be described thus: Total plasma clearance value was obtained after intravenous administration of 2.7 mg/kg of drug in male Dawley rats. The conditions noted are these: Sprague-Dawley, rat. The arrangement: dose 2.7 mg/kg, route intravenous. The class given is ADME, organism-based.
Series [15] is described as follows: Maximum concentration was measured after peroral administration of 10 mg/kg of drug in male Beagle dogs. The class given is ADME, organism-based, Canis lupus familiaris. The arrangement: dose 10 mg/kg, route oral. The conditions noted are these: dog, in vivo, po. The method, boiled down:
as §1

The nature of series [16]: Maximum concentration was measured after peroral administration of 5.2 mg/kg of drug in male Dawley rats. The class given is ADME, organism-based. The arrangement: dose 5.2 mg/kg, route oral. The conditions noted are these: Sprague-Dawley, rat, in vivo, po.
Series [17] can be described thus: Maximum time taken by the drug to reach peak concentration after peroral administration of 5.2 mg/kg of drug male in Dawley rats. The class given is ADME, organism-based. The arrangement: dose 5.2 mg/kg, route oral. Conditions: Sprague-Dawley, rat, in vivo, po.
Series [18] is described as follows: Oral bioavailability in rat (Sprague-Dawley) (male) (dose 5.2 mg/kg p.o.). Conditions: in vivo. The class given is ADME, organism-based.
A short description of series [19]: Apparent volume of distribution was obtained after intravenous administration of 1.8 mg/kg of drug in male Beagle dogs. The class given is ADME, organism-based, Canis lupus familiaris. The arrangement: dose 1.8 mg/kg, route intravenous. The conditions noted are these: dog, in vivo, read-out: Vss.
Series [20] in a line: Apparent volume of distribution was obtained after intravenous administration of 2.7 mg/kg of drug in male Dawley rats. The arrangement: dose 2.7 mg/kg, route intravenous. The class given is ADME, organism-based. Conditions: Sprague-Dawley, rat, in vivo, read-out: Vss.
The nature of series [21]: Half-life was measured after intravenous administration of 1.8 mg/kg of drug in male Beagle dogs. The class given is ADME, organism-based, Canis lupus familiaris. The arrangement: dose 1.8 mg/kg, route intravenous. Conditions: dog, in vivo.
The nature of series [22]: Half-life was measured after intravenous administration of 2.7 mg/kg of drug in male Dawley rats. The conditions noted are these: Sprague-Dawley, rat, in vivo. The arrangement: dose 2.7 mg/kg, route intravenous. The class given is ADME, organism-based.
Series [23] concerns the target Human immunodeficiency virus type 1 protease (Human immunodeficiency virus 1, UniProt Q72874). The series can be described thus: Binding affinity against HIV-1 protease.
The test system of series [24] is Rattus norvegicus. The series can be described thus: Total plasma clearance value was obtained after intravenous administration of […] mg/kg of drug in male Dawley rats. The class given is ADME, organism-based. The conditions noted are these: in vivo, 2.8 mg/kg.
Series [25] in a line: Maximum time taken by the drug to reach peak concentration after peroral administration of 5.2 mg/kg of drug in male Dawley rats. The class given is ADME, organism-based. The arrangement: dose 5.2 mg/kg, route oral. Conditions: Sprague-Dawley, rat, in vivo, po.
The test system of series [26] is Rattus norvegicus. The series can be described thus: Apparent volume of distribution was obtained after intravenous administration of 2.8 mg/kg of drug in male Dawley rats. The class given is ADME, organism-based. The arrangement: dose 2.8 mg/kg, route intravenous. The conditions noted are these: in vivo.
Series [27] concerns Rattus norvegicus. The series can be described thus: Half-life was measured after intravenous administration of […] mg/kg of drug in male Dawley rats. The conditions noted are these: in vivo, 2.8 mg/kg. The class given is ADME, organism-based.
Series [28] in a line: Total plasma clearance value was obtained after intravenous administration of 2.6 mg/kg of drug in male Dawley rats. The conditions noted are these: Sprague-Dawley, rat. The arrangement: dose 2.6 mg/kg, route intravenous. The class given is ADME, organism-based.
Series [29] in a line: Maximum concentration was measured after peroral administration of 5.0 mg/kg of drug in male Dawley rats. The class given is ADME, organism-based. The arrangement: dose 5 mg/kg, route oral. The conditions noted are these: Sprague-Dawley, rat, in vivo, po.
The nature of series [30]: Maximum time taken by the drug to reach peak concentration after peroral administration of 5.0 mg/kg of drug in male Dawley rats. The class given is ADME, organism-based. The arrangement: dose 5 mg/kg, route oral. Conditions: Sprague-Dawley, rat, in vivo, po.
The nature of series [31]: Oral bioavailability in rat (Sprague-Dawley) (male) (dose 5 mg/kg). Conditions: in vivo. The class given is ADME, organism-based.
Series [32] in a line: Apparent volume of distribution was obtained after intravenous administration of 2.6 mg/kg of drug in male Dawley rats. The class given is ADME, organism-based. The arrangement: dose 2.6 mg/kg, route intravenous. Conditions: Sprague-Dawley, rat, in vivo, read-out: Vss.
The nature of series [33]: Half-life was measured after intravenous administration of 2.6 mg/kg of drug in male Dawley rats. The class given is ADME, organism-based. Conditions: Sprague-Dawley, rat, in vivo. The arrangement: dose 2.6 mg/kg, route intravenous.

By clearance is commonly meant the rate of elimination divided by the concentration. Higher therefore signals efficient removal. A word on the Cmax: it is the maximum level reached in the sampled fluid or tissue. As usually defined, the Tmax is the time from dosing to the highest level. The term half-life denotes how long it takes for the measured level to halve. Consider `N#Cc1ccc(S(=O)(=O)Nc2cccc(C(c3c(O)c4c(oc3=O)CCCCCC4)C3CC3)c2)cc1` (centres undefined), for which the clearance in series [1] is 1.25 mL/min/kg; in series [2] it was 0.733 mL/min/kg. In addition, in [3], the concentration peaked (Cmax) at 24 µM. Also, the figures for the time of peak concentration (Tmax) in series [4] and in [5] were 30 min and 15 min, respectively. In addition, the values for the bioavailability in [6] and in [7] were 77% and 42%, respectively. In addition, the Vd in [8] worked out at 0.085 L/kg. Also, the half-life in [9] is 378 min; in series [11] it was 180 min. Further, the EC50 in series [10] turned out to be 1.3 µM. The CC50 in [12] came out at 90 µM.

As a reminder, the Ki is the equilibrium dissociation constant of an inhibitor or competing ligand from its target. For `O=c1c2c(oc(O)c1C(c1cccc(NS(=O)(=O)c3ccc(F)cc3)c1)C1CC1)CCCCCC2` (centres undefined), the clearance was 3.17 mL/min/kg in series [13] and 0.717 mL/min/kg in series [14]. Moreover, the Cmax was found to be 61 µM in series [15] and 31 µM in series [16]. The Tmax came out at 30 min in series [4] and 15 min in [17]. Moreover, the bioavailability in series [6] is 107%; in series [18], 50%. In addition, the Vd turned out to be 0.08 L/kg in series [19] and 0.16 L/kg in series [20]. Further, the half-life in series [21] was 34.2 min; in series [22] it was 372 min. Moreover, the EC50 in [10] is 2 µM. The Ki in series [23] came out at 0.0031 µM. Further, the CC50 in series [12] was 68 µM.

In the case of `O=c1c2c(oc(O)c1[C@@H](c1cccc(NS(=O)(=O)c3ccc(F)cc3)c1)C1CC1)CCCCCC2`, the CL in the series on Rattus norvegicus [24] was found to be 0.067 mL/min/kg. The concentration in [16] peaked (Cmax) at 24 µM. In [25], the Tmax was 15 min. For the same compound, the bioavailability in series [18] came to 53%. For the same compound, the Vss with Rattus norvegicus [26] turned out to be 0.15 L/kg. Moreover, the T1/2 in the series with Rattus norvegicus [27] is 360 min. In series [10], the EC50 is over 10 µM. In series [23], the Ki was found to be 0.0021 µM. For the same compound, in series [12], the CC50 was over 30 µM.

Consider `N#Cc1ccc(S(=O)(=O)Nc2cccc([C@H](c3c(O)oc4c(c3=O)CCCCCC4)C3CC3)c2)cc1`, for which the clearance in [28] is 0.933 mL/min/kg. In series [29], this compound returned a Cmax of 13 µM. The Tmax in series [30] stood at 15 min. Further, in series [31], the bioavailability stood at 31%. Moreover, in series [32], the Vd stood at 0.15 L/kg. This compound also had a half-life in series [33] of 450 min. Also, the EC50 in series [10] is 8.3 µM. For the same compound, the CC50 in series [12] is over 30 µM.
